From ChEMBL document CHEMBL4321805, “A Conformational Restriction Strategy for the Identification of a Highly Selective Pyrimido-pyrrolo-oxazine mTOR Inhibitor” (J Med Chem, 2019) come the findings set out here.

Data set [1] addresses T1, Serine/threonine-protein kinase mTOR (Homo sapiens, UniProt P42345). The experiment in a line: Binding affinity to wild-type human partial length mTOR (L1382 to W2549 residues) expressed in mammalian expression system by kinome scan assay. The procedure, abridged:
(§1)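 DNA-tagged kinases competed against immobilized ligand with an 11-point 3-fold serial dilution starting from 30 μM. Kinase bound measured by qPCR of the DNA tags. Kd from standard dose–response curves with the Hill equation (Hill slope −1); mean of duplicate experiments.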

The species entered for data set [2] is Homo sapiens. Briefly: Selectivity ratio of Kd for binding affinity to human wild-type partial length PI3Kalpha (R108 to N1068 residues) expressed in mammalian expression system to Kd for binding affinity to wild-type human partial length mTOR (L1382 to W2549 residues) expressed in mammalian expression system. An outline of the steps: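 Ratio of Kd values from the DNA-tagged kinase competition binding assay (qPCR read-out, 11-point 3-fold dilution from 30 μM, Hill fit with slope −1, duplicates): PI3Kα Kd divided by mTOR Kd.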

The target in data set [3] is Phosphatidylinositol 4,5-bisphosphate 3-kinase catalytic subunit alpha isoform (Homo sapiens, UniProt P42336). Briefly: Binding affinity to human wild-type partial length PI3Kalpha (R108 to N1068 residues) expressed in mammalian expression system by kinome scan assay. An outline of the steps:
as §1

Data set [4] addresses T1, Serine/threonine-protein kinase mTOR. Briefly: Inhibition of alexa fluor 647-labeled kinase tracer 314 binding to recombinant human N-terminal GST-fused mTOR (1360 to 2549 residues) expressed in baculovirus expression system by TR-FRET assay. The procedure, abridged: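 LanthaScreen TR-FRET tracer displacement. GST-fused truncated mTOR (aa 1360–2549) detected with Eu-anti-GST antibody (2 nM). […] Buffer: 50 mM HEPES, 5 mM MgCl2, 1 mM EGTA, 0.01% Pluronic F-127. Ki derived from displacement.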
On the technique in general: Time-resolved FRET reads energy transfer from a long-lived donor to a nearby acceptor.

Data set [5] addresses Phosphatidylinositol 4-kinase beta (Homo sapiens, UniProt Q9UBF8). The experiment in a line: Binding affinity to wild-type human full-length PI4Kbeta (M1 to M828 residues) expressed in mammalian expression system by kinome scan assay. The procedure, abridged:
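Competition binding: compound competes with an immobilized ligand for a DNA-tagged kinase. The 11-point, 3-fold serial dilution starts at 30 μM. Bound kinase is quantified by qPCR of the DNA tag. Kd is fitted to a standard dose–response curve using the Hill equation with slope fixed at −1, and reported as the mean of duplicate experiments.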

Data set [6] has as its target mTORC1 (Homo sapiens, UniProt P42345). Briefly: Inhibition of mTORC1 in human A2058 cells assessed as reduction in ribosomal protein S6 phosphorylation at Ser235/236 residues incubated for 1 hr by Western blot analysis. Format: cell-based. An outline of the steps:
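In-cell Western assay. A2058 cells (2 × 10^4/well) grown 24 h at 37 °C, 5% CO2, then exposed 1 h to inhibitor or DMSO. Cells fixed in 4% PFA, blocked, and stained for the phospho-protein with α-tubulin as internal standard; infrared fluorescence read-out. Signals normalized to tubulin and to DMSO controls to derive IC50.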

Data set [7] concerns the target T2, CYP1A1 (Homo sapiens, UniProt P04798).
T2 sequence (P04798 whole entry): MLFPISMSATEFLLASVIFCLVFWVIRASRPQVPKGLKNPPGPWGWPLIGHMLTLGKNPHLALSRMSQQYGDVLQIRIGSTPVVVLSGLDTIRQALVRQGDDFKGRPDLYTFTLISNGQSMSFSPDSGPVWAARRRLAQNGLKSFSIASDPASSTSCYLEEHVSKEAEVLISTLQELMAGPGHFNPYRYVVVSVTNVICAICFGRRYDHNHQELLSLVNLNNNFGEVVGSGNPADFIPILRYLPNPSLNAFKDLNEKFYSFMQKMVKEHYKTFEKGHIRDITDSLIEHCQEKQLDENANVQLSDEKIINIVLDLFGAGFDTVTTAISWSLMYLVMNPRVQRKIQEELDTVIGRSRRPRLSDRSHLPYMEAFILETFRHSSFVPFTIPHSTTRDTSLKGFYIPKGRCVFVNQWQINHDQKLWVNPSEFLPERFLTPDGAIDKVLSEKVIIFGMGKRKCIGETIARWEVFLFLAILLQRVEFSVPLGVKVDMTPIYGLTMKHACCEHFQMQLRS
Briefly: Substrate activity at recombinant human CYP1A1 expressed in baculovirus infected insect cells assessed as parent compound remaining at 1 uM incubated for 60 mins in absence of NADP+-regenerating system by LC-MS analysis. The data set is classed as ADME. The following applies: read-out: Stability. An outline of the steps:
(§2)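 Baculovirus/insect-cell Supersomes, each expressing a single human CYP, at 25 pmol/mL. Compound at 1 μM (0.25% DMSO), 37 °C, 60 min. Reactions run with a NADP+-regenerating cofactor mix or, as negative control, without cofactors and glucose-6-phosphate dehydrogenase. Stopped with ACN containing internal standard. Duplicates; % remaining from absolute amounts.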

For data set [8], the species on record is Homo sapiens. Briefly: Selectivity ratio of Ki for inhibition of alexa fluor 647-labeled kinase tracer 314 binding to recombinant human full-length N-terminal His6-tagged p110alpha/p85alpha expressed in baculovirus expression system to Ki for inhibition of alexa fluor 647-labeled kinase tracer 314 binding to recombinant human N-terminal GST-fused mTOR (1360 to 2549 residues) expressed in baculovirus expression system. An outline of the steps:
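Ratio of Ki values from the TR-FRET tracer 314 displacement assays. p110α: His6-tagged enzyme, biotin anti-His antibody and Eu-streptavidin (2 nM each), tracer at 20 nM, buffer 50 mM HEPES pH 7.5, 10 mM MgCl2, 1 mM EGTA, 0.01% Brij-35. mTOR: GST-mTOR 1360–2549, Eu-anti-GST, tracer 10 nM, HEPES/5 mM MgCl2/EGTA/Pluronic buffer.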

The target of data set [9] is T2, CYP1A1. Briefly: Substrate activity at recombinant human CYP1A1 expressed in baculovirus infected insect cells assessed as parent compound remaining at 1 uM incubated for 60 mins in presence of NADP+-regenerating system by LC-MS analysis. The data set is classed as ADME. To be noted: read-out: Stability. An outline of the steps:
as §2

In data set [10] the target is T3, CYP1A2 (Homo sapiens, UniProt P05177).
T3 sequence (P05177 whole entry): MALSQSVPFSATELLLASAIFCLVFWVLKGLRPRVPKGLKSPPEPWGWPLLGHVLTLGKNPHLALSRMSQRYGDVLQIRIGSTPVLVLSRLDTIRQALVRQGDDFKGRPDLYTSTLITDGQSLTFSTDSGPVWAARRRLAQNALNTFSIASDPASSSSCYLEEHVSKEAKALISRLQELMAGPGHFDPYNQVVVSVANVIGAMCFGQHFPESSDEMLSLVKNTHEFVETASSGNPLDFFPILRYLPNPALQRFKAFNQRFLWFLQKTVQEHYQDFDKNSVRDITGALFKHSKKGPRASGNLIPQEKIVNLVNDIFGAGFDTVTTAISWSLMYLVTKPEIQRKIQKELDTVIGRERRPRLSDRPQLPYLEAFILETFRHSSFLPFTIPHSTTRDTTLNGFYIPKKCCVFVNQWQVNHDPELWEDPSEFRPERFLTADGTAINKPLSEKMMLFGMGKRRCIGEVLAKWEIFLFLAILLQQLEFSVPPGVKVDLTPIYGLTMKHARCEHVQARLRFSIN
Briefly: Substrate activity at recombinant human CYP1A2 expressed in baculovirus infected insect cells assessed as parent compound remaining at 1 uM incubated for 60 mins in presence of NADP+-regenerating system by LC-MS analysis. To be noted: read-out: Stability. The data set is classed as ADME. An outline of the steps: as §2

Sequence of Phosphatidylinositol 4,5-bisphosphate 3-kinase catalytic subunit alpha isoform (P42336 whole entry, the tested form may be a part, canonical isoform): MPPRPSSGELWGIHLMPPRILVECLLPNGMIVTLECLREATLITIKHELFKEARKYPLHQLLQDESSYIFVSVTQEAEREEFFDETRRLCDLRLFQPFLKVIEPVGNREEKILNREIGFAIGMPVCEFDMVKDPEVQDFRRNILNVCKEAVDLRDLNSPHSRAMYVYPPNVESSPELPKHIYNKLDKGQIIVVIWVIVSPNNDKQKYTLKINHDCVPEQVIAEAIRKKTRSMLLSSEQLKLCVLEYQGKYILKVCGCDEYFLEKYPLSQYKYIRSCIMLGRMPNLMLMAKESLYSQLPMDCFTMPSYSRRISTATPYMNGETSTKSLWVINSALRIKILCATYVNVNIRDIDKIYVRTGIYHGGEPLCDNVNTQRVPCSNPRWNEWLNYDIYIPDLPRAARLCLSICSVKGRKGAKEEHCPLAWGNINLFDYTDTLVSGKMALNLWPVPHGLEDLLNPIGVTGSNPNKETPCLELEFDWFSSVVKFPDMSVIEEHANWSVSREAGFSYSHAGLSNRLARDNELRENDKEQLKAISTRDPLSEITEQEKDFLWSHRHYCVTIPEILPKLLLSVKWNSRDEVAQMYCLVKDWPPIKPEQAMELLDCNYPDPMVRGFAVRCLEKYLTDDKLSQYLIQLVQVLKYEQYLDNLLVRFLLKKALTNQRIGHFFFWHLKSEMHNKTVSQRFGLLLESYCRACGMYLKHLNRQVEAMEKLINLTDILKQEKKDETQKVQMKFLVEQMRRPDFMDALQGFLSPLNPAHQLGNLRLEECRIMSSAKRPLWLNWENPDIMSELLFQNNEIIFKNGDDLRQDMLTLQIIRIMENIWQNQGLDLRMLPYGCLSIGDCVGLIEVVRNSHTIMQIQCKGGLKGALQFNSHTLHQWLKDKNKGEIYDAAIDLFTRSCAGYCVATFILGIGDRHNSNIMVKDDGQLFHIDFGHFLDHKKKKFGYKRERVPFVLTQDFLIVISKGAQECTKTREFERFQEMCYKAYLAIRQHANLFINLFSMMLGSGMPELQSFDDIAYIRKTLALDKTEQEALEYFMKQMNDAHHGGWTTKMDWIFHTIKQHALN
Sequence of Phosphatidylinositol 4-kinase beta (Q9UBF8 whole entry, the tested form may be a part): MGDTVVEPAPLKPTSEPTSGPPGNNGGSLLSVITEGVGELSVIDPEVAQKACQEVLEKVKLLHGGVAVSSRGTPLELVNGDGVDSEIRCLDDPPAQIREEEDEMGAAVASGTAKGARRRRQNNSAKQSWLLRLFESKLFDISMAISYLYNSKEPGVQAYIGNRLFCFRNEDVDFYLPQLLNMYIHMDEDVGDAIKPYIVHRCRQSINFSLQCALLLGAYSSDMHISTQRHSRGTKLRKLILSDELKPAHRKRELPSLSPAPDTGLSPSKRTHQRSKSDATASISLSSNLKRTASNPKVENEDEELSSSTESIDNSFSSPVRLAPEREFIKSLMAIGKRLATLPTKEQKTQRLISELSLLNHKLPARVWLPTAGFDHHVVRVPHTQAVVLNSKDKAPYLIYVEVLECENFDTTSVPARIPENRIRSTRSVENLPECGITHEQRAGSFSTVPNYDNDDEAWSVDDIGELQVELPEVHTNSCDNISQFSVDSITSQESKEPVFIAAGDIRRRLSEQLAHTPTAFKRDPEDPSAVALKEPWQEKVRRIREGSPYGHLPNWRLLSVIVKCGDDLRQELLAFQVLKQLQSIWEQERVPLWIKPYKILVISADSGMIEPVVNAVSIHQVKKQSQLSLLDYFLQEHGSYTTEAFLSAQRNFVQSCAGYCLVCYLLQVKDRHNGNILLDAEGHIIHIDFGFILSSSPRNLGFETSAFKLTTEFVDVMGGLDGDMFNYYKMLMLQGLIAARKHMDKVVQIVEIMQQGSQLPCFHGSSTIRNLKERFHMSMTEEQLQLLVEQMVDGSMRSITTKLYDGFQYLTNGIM

Regarding `C[C@@H]1COCCN1c1nc(-c2ccc(N)nc2)nc2c1C[C@@H]1COCCN21`, the figures for the dissociation constant (Kd) in data set [1], in data set [3] and in data set [5] were 34 nM, 610 nM and more than 30000 nM, respectively. In data set [2], the Selectivity ratio turned out to be 17.9. Besides, the inhibition constant Ki (usually a measure of affinity in units of concentration, obtained from inhibition or displacement) in [4] worked out at 13 nM. Also, the 50% inhibitory concentration (IC50) (as a rule, the midpoint of a concentration-inhibition curve) in data set [6] stood at 61 nM. For the same molecule, the remaining at 1 h, 1 µM in data set [7] is 109%. Besides, in data set [8], the Ratio Ki turned out to be 165.
As to `C[C@@H]1COCCN1c1nc(-c2cnc(N)cn2)nc2c1C[C@@H]1COCCN21`, the dissociation constant Kd (usually the concentration at which binding is half-saturated) was 3.5 nM in data set [1], 1600 nM in data set [3] and more than 30000 nM in data set [5]. In addition, the Selectivity ratio in data set [2] was determined as 457. Also, the Ki in [4] worked out at 8 nM. In addition, the remaining at 1 h, 1 µM in data set [9] was found to be 77%; in data set [7], 96%; in data set [10] it was 92%. Also, the IC50 in data set [6] turned out to be 60 nM. Also, the Ratio Ki in [8] stood at 212.
For the molecule `C[C@@H]1COCCN1c1nc(-c2cnc(N)nc2)nc2c1C[C@@H]1COCCN21`, the dissociation constant Kd is 14 nM in [1], 120 nM in data set [3] and more than 30000 nM in [5]. Further, the Selectivity ratio in data set [2] turned out to be 8.6. For the same molecule, in data set [4], the Ki was found to be 2.5 nM. For the same molecule, the results for the remaining at 1 h, 1 µM in data set [9], in [7] and in data set [10] were 51%, 93% and 73%, respectively. The half-inhibitory concentration (IC50) in data set [6] is 55 nM. Moreover, in data set [8], the Ratio Ki is 214.
